From article PMC4207532 (Journal of Medicinal Chemistry, 2014)
Where “and” joins values, the source holds several entries; their conditions need not be identical. Identical values can stand only once. Entries after “also recorded” stand apart in the source; their conditions may differ.

How the values were obtained:
[1] = test system: mitochondria of Colo-26 cells; assay: Colocalization by ImageStream flow cytometry; type: cell-based, murine; conditions: Colo-26 cells incubated with both agents; ±SD
How it was run: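 Colo-26 cells (5 × 10^5 in 0.5 mL medium) co-incubated 15 min with MitoTracker Green and MitoTracker Red. Cells were then centrifuged, and medium replaced with Hanks PBS. Resuspended cells kept on ice and imaged by ImageStream (480–560 and 642–745 nm channels; MTG excited at 488 nm). Per-cell similarity was a log-transformed Pearson correlation of spatially correlated pixel intensities over the whole cell, averaged over 1300 cells.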

[2] = Photostability under continuous illumination; type: physicochemical
How it was run: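 Dye in 10% CH3OH/pH 7.4 buffer under continuous tungsten-source illumination at 50 mW cm–2. Loss of dye chromophore was followed as a function of delivered fluence and treated as first-order, giving the fluence for half-loss.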

[3] = Steady-state fluorescence in CH3OH; type: physicochemical; conditions: excitation at 532 nm; for Quantum yield for fluorescence ΦFL: 3 as standard, ±SD
How it was run: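 Steady-state emission spectra recorded in CH3OH on a spectrofluorometer with 532 nm excitation. Quantum yield determined relative to a reference rhodamine dye in CH3OH (ΦFL = 0.93).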

Colo-26 cells [4] = assay: Uptake in Colo-26 cells with and without verapamil by flow cytometry; type: cell-based, murine; conditions: for Increase in uptake in the presence of VER: 0.5 μM dye, 1 h, with vs without 100 μM verapamil, mean fluorescence; for Uptake relative to the corresponding thioamide derivative: Colo-26 cells, Figure 2
How it was run: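 Colo-26 cells exposed 1 h to 0.5 μM dye with or without 100 μM verapamil, then analysed by flow cytometry with 561 nm excitation and 710 nm emission. Mean cellular fluorescence compared between conditions; error bars SD.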

[5] = Singlet oxygen yield from 1O2 luminescence at 1270 nm; type: physicochemical; conditions: air-saturated CH3OH; ±SD
How it was run: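 Air-saturated CH3OH solutions in quartz cuvettes. Excitation by 532 nm second harmonic of a nanosecond-pulsed Nd:YAG laser (20 Hz) for time-resolved 1O2 luminescence decay at 1270 nm. Emission collected at 90° through a 950 nm long-pass filter onto an NIR-detector spectrometer. Steady-state NIR emission spectra used a 532 nm diode-pumped solid-state laser.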

P-gp [6] = target: P-gp (Homo sapiens, UniProt P08183); assay: P-gp transport and cell association in MDCKII-MDR1 monolayers; type: in vitro ADME; conditions: dog, MDCK-MDR1
P-gp [7] = assay: as above; type: in vitro ADME; conditions: dog, MDCK-MDR1, with 24 (LSN 335984), 5 μM
[8] = Absorption spectra in CH3OH; type: physicochemical
Colo-26 cells [9] = assay: Phototoxicity toward Colo-26 cells with tunable dye laser; type: cell-based, murine; conditions: for LD50/EC50 (laser, 1.0 J cm^–2): dark LD50 over EC50 with 1.0 J cm^–2 of laser light; for Phototoxicity (in words): 0.15 μM, 5.0 J cm^–2 of laser light
Colo-26 cells [10] = assay: Combination PDT and doxorubicin in Colo-26 cells; type: cell-based, murine; conditions: for Synergy with Dox upon irradiation (in words): 0.15 μM dye, various Dox concentrations, 1.0 J cm^–2 laser light; for Surviving fraction of the combination vs single treatments (in words) / Surviving fraction: 0.15 μM photosensitizer, 1.0 J cm^–2 of 611 nm light; for Surviving fraction of the combination vs single treatments (in words): 0.5 μM Dox; for Surviving fraction: 1.0 μM Dox; for Phototoxicity (in words) in the absence of Dox: 0.15 μM, 1.0 J cm^–2 of 613 nm (15b, 17b) or 611 nm (16b, 18b) laser light, relative to dark controls; for Dox-only concentration giving the same surviving fraction as the combination: combination: 0.15 μM photosensitizer, 0.05 μM Dox, 1.0 J cm^–2 of light
How it was run: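 Colo-26 cells were seeded at 10 000/well and grown 24 h in RPMI 1640 with 10% FBS. Dye at 0.15 μM (ethanol stock) plus Dox at 0.005–5.0 μM were added together as 10× medium solutions, alongside single-agent wells. After 1 h dark, wells were kept dark or laser-irradiated at λmax (±2 nm), 3.2 mW cm–2, to 1 J cm–2. Fresh medium, 48 h at 37 °C, 5% CO2. SRB assay read at 570 nm; six replicates, ±SD, pairwise […].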

[11] = in CH3OH; cited from earlier work
isolated P-gp = conditions: ref 7−9; cited from earlier work
P-gp [12] = conditions: 5 μM; cited from earlier work
[13] = 350–800 nm light at 50 mW cm^–2, 10% CH3OH in pH 7.4 buffer

Sequence of P-gp (Homo sapiens, UniProt P08183) (P08183 whole entry): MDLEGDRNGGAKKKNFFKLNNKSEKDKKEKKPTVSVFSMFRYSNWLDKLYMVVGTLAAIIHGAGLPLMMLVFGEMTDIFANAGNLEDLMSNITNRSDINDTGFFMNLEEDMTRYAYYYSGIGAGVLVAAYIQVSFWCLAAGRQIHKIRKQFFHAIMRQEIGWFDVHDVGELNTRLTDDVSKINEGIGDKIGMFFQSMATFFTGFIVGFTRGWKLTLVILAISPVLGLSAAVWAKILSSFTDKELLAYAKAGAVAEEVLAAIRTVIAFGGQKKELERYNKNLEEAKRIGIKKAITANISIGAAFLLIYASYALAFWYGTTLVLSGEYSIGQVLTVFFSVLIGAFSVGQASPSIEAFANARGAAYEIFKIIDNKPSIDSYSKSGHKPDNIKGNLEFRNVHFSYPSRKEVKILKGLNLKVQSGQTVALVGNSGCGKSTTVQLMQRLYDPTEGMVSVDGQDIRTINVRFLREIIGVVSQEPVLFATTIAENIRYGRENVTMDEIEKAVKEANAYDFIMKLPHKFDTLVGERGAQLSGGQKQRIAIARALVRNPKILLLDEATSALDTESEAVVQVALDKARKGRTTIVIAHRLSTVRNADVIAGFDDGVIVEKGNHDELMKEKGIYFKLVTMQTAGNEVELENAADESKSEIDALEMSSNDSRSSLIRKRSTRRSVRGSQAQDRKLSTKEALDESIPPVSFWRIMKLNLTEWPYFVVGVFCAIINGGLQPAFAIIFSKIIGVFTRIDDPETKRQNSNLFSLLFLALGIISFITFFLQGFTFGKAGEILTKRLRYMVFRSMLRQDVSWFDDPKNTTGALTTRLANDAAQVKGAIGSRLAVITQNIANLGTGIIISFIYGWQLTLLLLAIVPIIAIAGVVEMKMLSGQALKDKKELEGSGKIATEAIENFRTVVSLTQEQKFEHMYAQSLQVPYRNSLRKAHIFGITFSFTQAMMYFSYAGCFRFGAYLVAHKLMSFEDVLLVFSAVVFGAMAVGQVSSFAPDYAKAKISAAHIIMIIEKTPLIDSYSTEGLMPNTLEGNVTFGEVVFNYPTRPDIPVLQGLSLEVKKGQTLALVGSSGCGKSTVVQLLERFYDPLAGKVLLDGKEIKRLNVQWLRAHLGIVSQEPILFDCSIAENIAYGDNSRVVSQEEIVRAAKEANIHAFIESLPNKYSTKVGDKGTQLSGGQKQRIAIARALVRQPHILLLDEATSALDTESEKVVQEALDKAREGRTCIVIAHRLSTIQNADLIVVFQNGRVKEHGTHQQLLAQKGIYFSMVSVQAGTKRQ

Compound | Fluorescence emission maximum λFL [3] [nm] | Quantum yield for fluorescence ΦFL [3] | Quantum yield for the generation of singlet oxygen Φ(1O2) [5] | Absorption maximum λmax [8] [nm] | Molar extinction coefficient ε [8] | LD50/EC50 (laser, 1.0 J cm^–2) (Colo-26 cells [9]) | Synergy with Dox upon irradiation (in words) (Colo-26 cells [10]) | Phototoxicity (in words) in the absence of Dox (Colo-26 cells [10]) | other results
C[n+]1c(C=CC=C2N(Cc3ccc(CCl)cc3)c3cc(Cl)c(Cl)cc3N2Cc2ccc(CCl)cc2)oc2ccccc21.[Cl-] [MTG, 2-[3-[5,6-dichloro-1,3-bis[[4-(chloromethyl)phenyl]methyl]-1,3-dihydro-2H-benzimidazol-2-ylidene]-1-propenyl]-3-methylbenzoxazolium chloride] |  |  |  |  |  |  |  |  | Mean bright detail similarity score with MTR [1]: 2.0 ± 0.8
CN1CCC(C)(C)c2cc3c(-c4ccc(C(=S)N5CCCCC5)s4)c4ccc(=[N+](C)C)cc-4[se]c3cc21.[Cl-] [18b, 9-(5-(Piperidylcarbamothioyl)thiophen-2-yl) Selenorhodamine] | 634 | 0.008 ± 0.001 | 0.44 ± 0.03 | 608 | 8.11 × 10^4 M^–1 cm^–1 | > 55 | synergistic effects | some phototoxicity | Fluence after which half of the dye chromophore is lost [2, 13]: ~230 J cm^–2; Fluence after which half of the dye chromophore is lost ([2]; 500–800 nm light at 50 mW cm^–2, 10% CH3OH in pH 7.4 buffer): ~850 J cm^–2; Increase in uptake in the presence of VER (Colo-26 cells [4]): 1.3- to 2 fold and 2 fold; Papp A→B at 1 h, 5 μM (P-gp [6]): 0.19 ± 0.05 ×10⁻⁶ cm/s; Papp B→A at 1 h, 5 μM (P-gp [6]): 2.9 ± 0.3 ×10⁻⁶ cm/s; efflux ratio at 1 h, 5 μM (P-gp [6]): 15; Papp A→B at 1 h, 5 μM (P-gp [7]): 0.17 ± 0.02 ×10⁻⁶ cm/s; Papp B→A at 1 h, 5 μM (P-gp [7]): 0.18 ± 0.01 ×10⁻⁶ cm/s; Papp at 1 h, 5 μM (P-gp [7]): ~0.2 ×10⁻⁶ cm/s; Surviving fraction of the combination vs single treatments (in words) (Colo-26 cells [10]): statistically significant decrease; Surviving fraction (Colo-26 cells [10]): ≤ 0.20; Dox-only concentration giving the same surviving fraction as the combination (Colo-26 cells [10]): 0.3 µM
CC/N=c1\cc2oc3cc(NCC)c(C)cc3c(-c3ccccc3C(=O)OCC)c-2cc1C [compound 3, rhodamine 6G] |  |  |  |  |  |  |  |  | Quantum yield for fluorescence ΦFL (standard) [11]: 0.93
CCN(CC)C(=O)c1ccc(-c2c3ccc(=[N+](C)C)cc-3[se]c3cc4c(cc23)C(C)(C)CCN4C)s1.[Cl-] [15b, 9-(5-(Diethylcarbamoyl)thiophen-2-yl) Selenorhodamine] | 636 | 0.009 ± 0.001 | 0.50 ± 0.03 | 609 | 7.18 × 10^4 M^–1 cm^–1 | 22 | No synergy; also recorded: do not show significant synergistic effects | no significant phototoxicity | Uptake relative to the corresponding thioamide derivative (Colo-26 cells [4]): 40–50%; Phototoxicity (in words) (Colo-26 cells [9]): some phototoxicity
CN1CCC(C)(C)c2cc3c(-c4ccc(C(=O)N5CCCCC5)s4)c4ccc(=[N+](C)C)cc-4[se]c3cc21.[Cl-] [17b, 9-(5-(Piperidylcarbamoyl)thiophen-2-yl) Selenorhodamine] | 634 | 0.009 ± 0.001 | 0.48 ± 0.03 | 609 | 8.73 × 10^4 M^–1 cm^–1 | 26 | No synergy; also recorded: do not show significant synergistic effects | no significant phototoxicity | Uptake relative to the corresponding thioamide derivative (Colo-26 cells [4]): 40–50%; Papp A→B at 1 h, 5 μM (P-gp [6]): 0.09 ± 0.03 ×10⁻⁶ cm/s; Papp B→A at 1 h, 5 μM (P-gp [6]): 16.4 ± 0.4 ×10⁻⁶ cm/s; efflux ratio at 1 h, 5 μM (P-gp [6]): 182; Papp A→B at 1 h, 5 μM (P-gp [7]): 0.1 ± 0.01 ×10⁻⁶ cm/s; Papp B→A at 1 h, 5 μM (P-gp [7]): 1.11 ± 0.02 ×10⁻⁶ cm/s; Papp at 1 h, 5 μM (P-gp [7]): ~0.6 ×10⁻⁶ cm/s; Phototoxicity (in words) (Colo-26 cells [9]): little if any phototoxicity; EC50 (Colo-26 cells [9]; Mus musculus, 48 h, read-out: EC50 (λmax ± 2 nm), 0.5 J cm^–2): > 500 nM
tetramethylrosamine [1 (E = O)] |  |  |  |  |  |  |  |  | Transport rate relative to rhodamine 123 (2) or rhodamine 6G (3) (isolated P-gp): 5- to 10 fold
CCN(CC)C(=S)c1ccc(-c2c3ccc(=[N+](C)C)cc-3[se]c3cc4c(cc23)C(C)(C)CCN4C)s1.[Cl-] [16b, 9-(5-(Diethylcarbamothioyl)thiophen-2-yl) Selenorhodamine] | 635 | 0.008 ± 0.001 | 0.54 ± 0.03 | 608 | 9.78 × 10^4 M^–1 cm^–1 | > 55 | synergistic effects | some phototoxicity | Fluence after which half of the dye chromophore is lost [2, 13]: ~230 J cm^–2; Increase in uptake in the presence of VER (Colo-26 cells [4]): 1.3- to 2 fold and 2 fold; Surviving fraction of the combination vs single treatments (in words) (Colo-26 cells [10]): statistically significant decrease; Surviving fraction (Colo-26 cells [10]): ≤ 0.20; Dox-only concentration giving the same surviving fraction as the combination (Colo-26 cells [10]): 0.5 µM
O[C@@H](COc1cccc2ncccc12)CN1CCN([C@@H]2c3ccccc3[C@@H]3[C@H](c4ccccc42)C3(Cl)Cl)CC1 [compound 24] |  |  |  |  |  |  |  |  | P-gp inhibition (in words) (P-gp [12]): completely inhibits P-gp
